Data set [1] deals with Acinetobacter baumannii. Nature of the data set: Antibacterial activity against carbapenem susceptible Acinetobacter baumannii isolate PR-340 assessed as inhibition of bacterial growth at 1:1 compound to sulbactam concentration by microdilution method.
The subject of data set [2] is Acinetobacter baumannii. Nature of the data set: Antibacterial activity against panel of 198 clinical isolates Acinetobacter baumannii assessed as inhibition of bacterial growth by microdilution method. In kind it is functional.
For data set [3], the system named is Acinetobacter baumannii. The experiment in a line: Antibacterial activity against carbapenem resistant Acinetobacter baumannii isolate PR-319 assessed as inhibition of bacterial growth in presence of 20 ug/ml sulbactam by microdilution method. In kind it is functional. The conditions noted are these: dose 20 µg/ml.
Data set [4] deals with Acinetobacter baumannii. Nature of the data set: Antibacterial activity against carbapenem resistant Acinetobacter baumannii isolate PR-351 assessed as inhibition of bacterial growth at 1:1 compound to sulbactam concentration by microdilution method. The format is functional. In outline:
(§1)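 Iron-depleted (Chelex-treated) cation-adjusted Mueller-Hinton broth microdilution; inoculum 6 × 10^4 cfu/mL. Test agent and sulbactam mixed 1:1 by mass and serially 2-fold diluted together. MIC in μg/mL.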

Data set [5] is described as follows: Plasma concentration in SC dosed CD-1 mouse treated four times at 6 hrs interval measured after 24 hrs. The format is ADME, organism-based. In a few lines: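 CD-1 mice dosed SC at 50 mg/kg. Plasma sampled at 0.167 to 24 h, three individual mice per time point, reported as mean and SD in ng/mL.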
For data set [6], the system named is Acinetobacter baumannii. The experiment in a line: Antibacterial activity against carbapenem susceptible Acinetobacter baumannii isolate PR-478 assessed as inhibition of bacterial growth at 1:1 compound to sulbactam concentration by microdilution method. The format is functional. In outline:
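Broth microdilution MIC in Chelex-treated, iron-depleted cation-adjusted Mueller-Hinton broth, inoculum 6 × 10^4 cfu/mL. Compound and sulbactam combined 1:1 by mass in a 2-fold dilution series.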

The subject of data set [7] is Acinetobacter baumannii. The experiment in a line: Antibacterial activity against carbapenem resistant Acinetobacter baumannii isolate PR-351 assessed as inhibition of bacterial growth in presence of 20 ug/ml sulbactam by microdilution method. In kind it is functional. As to conditions: dose 20 µg/ml.
For data set [8], the system named is Acinetobacter baumannii. Nature of the data set: Antibacterial activity against carbapenem resistant Acinetobacter baumannii isolate PR-325 assessed as inhibition of bacterial growth at 1:1 compound to sulbactam concentration by microdilution method. The format is functional. In outline:
as §1

Data set [9] deals with Acinetobacter baumannii. The experiment in a line: Antibacterial activity against carbapenem susceptible Acinetobacter baumannii isolate PR-452 assessed as bacterial growth inhibition by microdilution method. The format is functional. In outline:
(§2)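 Broth microdilution MIC in iron-depleted (Chelex resin-treated) cation-adjusted Mueller-Hinton broth, following the protocol used for siderophore-containing antibiotics. Inoculum was lowered to 6 × 10^4 cfu/mL.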

Data set [10] concerns Acinetobacter baumannii. The experiment in a line: Antibacterial activity against carbapenem resistant Acinetobacter baumannii isolate PR-380 assessed as inhibition of bacterial growth at 1:1 compound to sulbactam concentration by microdilution method. The format is functional. In a few lines:
as §1

The subject of data set [11] is Acinetobacter baumannii. Nature of the data set: Antibacterial activity against carbapenem resistant Acinetobacter baumannii isolate PR-380 assessed as inhibition of bacterial growth in presence of 20 ug/ml sulbactam by microdilution method. The format is functional. As to conditions: dose 20 µg/ml.
The subject of a further data set is Pseudomonas aeruginosa. Nature of the data set: Antibacterial activity against wild type Pseudomonas aeruginosa isolate PR-688 leucine at 533 residue assessed as inhibition of bacterial growth by microdilution method. In kind it is functional. In a few lines:
as §2

Values after ≈ are worked out from the molar mass of the structure shown.

As for `CC(C)(O/N=C(\C(=O)N[C@H]1CN2CC(C(=O)NCCN3C(=O)c4cc(O)c(O)cc4C3=O)=C(C(=O)O)N2C1=O)c1nc(N)sc1Cl)C(=O)O`, the minimum inhibitory concentration (MIC) in the data set with Acinetobacter baumannii [1] is 1 µg/mL; in the data set with Acinetobacter baumannii [3] it was 0.5 µg/mL; with Acinetobacter baumannii [4] it was 16 µg/mL; in the data set on Acinetobacter baumannii [6], 1 µg/mL; with Acinetobacter baumannii [7], at most 0.25 µg/mL; in the data set with Acinetobacter baumannii [8], over 16 µg/mL. The minimum inhibitory concentration (MIC) is over 16 µg/mL in the data set with Acinetobacter baumannii [9], 16 µg/mL in the data set with Acinetobacter baumannii [10], at most 0.25 µg/mL with Acinetobacter baumannii [11] and over 16 µg/mL with Pseudomonas aeruginosa. Further, the MIC50 with Acinetobacter baumannii [2] turned out to be 0.5 µg/mL (≈ 0.693 µM). Also, in the data set on Acinetobacter baumannii [2], the MIC90 was over 16 µg/mL. Also, the concentration at 24 h in [5] stood at 601 ng/mL.

The record behind these values is ChEMBL document CHEMBL4842318, “A γ-lactam siderophore antibiotic effective against multidrug-resistant Pseudomonas aeruginosa, Klebsiella pneumoniae, and Acinetobacter spp” (Eur J Med Chem, 2021).
